Bioassay records: PubChem BioAssay, Broad Institute
S100A4 inh HTS – S100A4-myosin IIA interaction inhibition. 360,000 tested, 0.14% active. inhibition, % at 10.7 µM. S100A4/TAMRA-MyoIIA peptide fluorescence polarization;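 active = mean inhibition of at least 70% across replicates, with every replicate also reaching that level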
Target sequence (P26447 whole entry, looked up): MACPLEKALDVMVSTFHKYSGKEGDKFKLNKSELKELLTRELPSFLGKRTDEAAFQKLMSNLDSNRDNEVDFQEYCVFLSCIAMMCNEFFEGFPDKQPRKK
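Test system: S100A4 monomer protein. Medium: HEPES buffer with Ca2+, pH 7.2. Reagent: fluorescent myosin IIA peptide, 5 nM. Compound dosing: single-point compound testing. Timing: 5 min between mix addition and reading. Benchmarks: DMSO neutral and TFP positive wells.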
Ecoli rRNA inh – inhibitors of bacterial rRNA selective over humanized ribosomes | 350,000 tested, 1.6% active | GFP signal change (wild-type ribosome), % (test concentration not listed) | E. coli WT GFP vs humanized-ribosome RFP mutants, fluorescence, 24 h; active compounds read low; DMSO median 0, no signal -100;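 active = significant combined selectivity score with lowered wild-type GFP, culture density cut under 30%, mutant RFP and density less affected; inactive = any of these conditions unmet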
PfHsp90 yeast 2 – reduces growth (ATP signal) of yeast expressing P. falciparum Hsp90 | S. cerevisiae expressing PfHsp90, BacTiter-Glo ATP, 48 h; yeast lacking PDR1 and PDR3 efflux regulators | inhibition, % at 9.4 µM | 310,000 tested, 0.32% active | AID 504621;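 active = every replicate shows inhibition above about 80%, whatever the replicate mean, limit read from the data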;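 also: 0% = DMSO neutral controls and 100% = 20 µM radicicol positive controls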
MLL AF4-AF9 inh – MLL-AF4/AF9 protein interaction inhibition; AlphaScreen, biotin-AF4 peptide binding to FLAG-AF9; inhibition, % at 10 µM; 350,000 tested, 0.47% active; AID 651704;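 active = every replicate reaching a set inhibition limit, whatever the replicate mean, cut at about 25% in these data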;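 also: 0% = plate neutral control median and 100% = total signal loss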
Cneo AK release – causes C. neoformans cell lysis; adenylate kinase release luminescence, 4 h; normalised: neutral wells 0, clomiphene wells 100; lysis activity, % at 15 µM; 360,000 tested, 0.2% active; AID 651654;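 active = mean lysis activity across replicates of at least 80%, whatever share of replicates individually reach that level; inactive = mean lysis activity below 80%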
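Assay system: log-phase C. neoformans yeast / Quantity: yeast cell density of 5 × 10^6 cells/mL / Medium: fresh YPD growth medium / Compound: single dose / Timing: static 4 h at 37 °C with compound, 1 h detection / Measured by: adenylate kinase release luminescence / Read-out: lysis from increased AK signal / Benchmarks: Clomiphene as positive lysis control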
DENV2 CPE rescue – protects cells from dengue virus 2 cytopathic effect; 350,000 tested, 1.7% active; CPE inhibition, % at 9.99 µM; DENV2-infected cells, cytopathic effect rescue, plate reader; AID 651640; in the data active = CPE inhibition above about 20%, passing the limit was not always enough; tested in BHK-21 cells;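 also: 0% = median of neutral control wells and 100% = median of positive control wells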
An asterisk follows results filed as active; u = inconclusive; x = no result shown. In the library only some 3.2% were active in any assay of this set; here they are far more common.

SMILES | S100A4 inh HTS | Ecoli rRNA inh | PfHsp90 yeast 2 | MLL AF4-AF9 inh | Cneo AK release | DENV2 CPE rescue
COCC(=O)N1C[C@H](C)[C@H](OC)CN(C)C(=O)c2ccc(NC(=O)c3cc(C)on3)cc2OC[C@H]1C | 9 | 0 | x | -2 | -1 | 17
O=C(Nc1ccc(F)cc1)Nc1ccc2c(c1)[C@@H]1C[C@H](CC(=O)N3CCOCC3)O[C@@H](CO)[C@@H]1O2 | -1 | 1 | x | -8 | -4 | -3
CCCC#Cc1ccc2c(c1)O[C@H](CN(C)CC1CCOCC1)[C@H](C)CN([C@@H](C)CO)S2(=O)=O | 3 | 0 | x | -6 | 3 | 0
CCOc1cccc(/C=N/NC(=O)c2cc(C3CC3)[nH]n2)c1O | -1 | -17* | -12 | 1 | -1 | -7
NC(=O)c1ccc(NC(=O)COC(=O)C2CC3C=CC2C3)cc1 (configuration not stated) | 0 | 2 | 24 | 6 | 1 | u
O=C(C[C@@H]1CC[C@@H]2[C@H](COC[C@H](O)CN2C(=O)Nc2cc(Cl)cc(Cl)c2)O1)N1CCOCC1 | x | -51 | x | x | -3 | 12
O=C(C[C@@H]1CC[C@@H]2[C@H](COC[C@@H](O)CN2Cc2ccccc2F)O1)N[C@H]1CCN(Cc2ccccc2)C1 | 21 | 2 | x | 0 | 5 | -1
C/C=C/c1cnc2c(c1)C(=O)N([C@@H](C)CO)C[C@H](C)[C@H](CN(C)C(=O)Nc1c(C)noc1C)O2 | 17 | -1 | x | -2 | 1 | -3
O=C(Cc1c(F)cccc1Cl)Nc1cc(S(=O)(=O)N2CCOCC2)ccc1N1CCCC1 | -3 | 8 | x | 3 | 0 | 11
Cc1ccc2nc3ccc(N4CCCC4)nn3c(=O)c2c1 | x | x | 5 | x | -1 | x
CCNC(=O)[C@H]1[C@H](CO)[C@H]2Cn3c(ccc(-c4cccc(F)c4)c3=O)[C@@H]1N2C(=O)c1cnccn1 | -8 | 1 | x | -24 | -1 | -1
Clc1ccc(-c2nc3ccc(Br)cn3c2Cc2ccsc2)cc1 | 23 | -23* | x | -1 | -3 | u
Clc1cccc(OCCOCCN2CCNCC2)c1Cl | 2 | -16* | x | 13 | 0 | u
CC1(C)OC2CCN3C(C(O)COS3(=O)=O)C2O1 (configuration not stated) | 5 | 4 | -7 | -1 | -2 | 131*
O=C(COC(=O)c1cccc(Br)c1)Nc1ccc2[nH]c(=O)[nH]c2c1 | -5 | 8 | -77 | -2 | 3 | 73*
O=S(=O)(NCc1cc(-c2ccccc2)no1)c1ccccc1 | -1 | -23* | -73 | -1 | x | 1
C[C@H]1CCCCO[C@H](CN(C)Cc2ccc3c(c2)OCO3)[C@@H](C)CN([C@@H](C)CO)C(=O)c2cc(NC(=O)Nc3ccc4c(c3)OCO4)ccc2O1 | -4 | -12 | x | 29* | 3 | -23
C[C@H](CO)N1C[C@H](C)[C@@H](CN(C)Cc2ccccc2F)Oc2cc(C3=CCCCC3)ccc2S1(=O)=O | 13 | 1 | x | 4 | 5 | -13
O=C(COc1cc2oc(=O)c3c(c2cc1Cl)CCC3)NCC1CCC(C(=O)O)CC1 (configuration not stated) | -3 | 7 | -6 | -1 | x | 5
CO[C@H]1CC[C@H]2CCOc3c(C#N)cccc3C(=O)N(C)CCCC(=O)N(C)C[C@H]1O2 | -7 | 3 | x | -4 | 3 | -1
CC(=O)Nc1ccc2c(c1)C(=O)N(C)[C@@H]1CC[C@@H](CC(=O)NCc3ccc(F)cc3)O[C@@H]1CO2 | 25 | 7 | x | -11 | -2 | -2
CCC(=O)N1C[C@H](C)[C@@H](OC)CN(C)C(=O)c2ccc(NC(=O)C3CC3)cc2OC[C@@H]1C | 1 | 2 | x | 0 | x | 40*
